Screens: PubChem BioAssay, several laboratories
p-CIP stab down – compounds decreasing mouse p/CIP protein stability. Q05BA5. F442A p/CIP-EGFP cells, EGFP fluorescence, 16 h. decrease of EGFP signal, % at 10 µM. actives 0.01% (n = 290,000);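 active = EGFP signal decrease of at least 30% at 10 µM or well 3 SD below plate mean, unless failing retest; inactive = the rest, including hits failing retest or dose response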
T cruzi repl – T. cruzi replication inhibition | T. cruzi beta-gal in NIH3T3, luminescence, 90 h | inhibition, % (concentration not given with the values) | actives 1.4% (n = 300,000) | AID 1885;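 active = mean inhibition across valid replicates above about 55%, limit read from the data; inconclusive = mean below that limit but half or more replicates reach it; inactive = mean below it, under half of replicates reach it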;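 also: signal also drops with host cell toxicity which is not excluded here; higher percent means less beta-gal luminescence so fewer parasites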
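Assay system: NIH/3T3 host cells with β-galactosidase reporter T. cruzi; input: 5,000 host fibroblasts per well; compound: single 50 nL compound addition per well in DMSO; timing: ≥90 h infection period, 3 h prior cell attachment; measured by: GalScreen β-gal luminescence, detergent lysis, 60 min; evaluation: percent inhibition of parasite-derived β-gal signal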
PP1 counter – blocks human PP1-alpha phosphatase, a PP5 counter-screen; purified PP1alpha, OMFP fluorescence; inhibition, % at 6.7 µM; actives 0.9% (n = 320,000); AID 2235;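 active = inhibition above the mean inhibition of all tested compounds plus 3 SD, computed separately for each screening campaign, cut at about 15% in these data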
Target sequence (P62136 whole entry, looked up): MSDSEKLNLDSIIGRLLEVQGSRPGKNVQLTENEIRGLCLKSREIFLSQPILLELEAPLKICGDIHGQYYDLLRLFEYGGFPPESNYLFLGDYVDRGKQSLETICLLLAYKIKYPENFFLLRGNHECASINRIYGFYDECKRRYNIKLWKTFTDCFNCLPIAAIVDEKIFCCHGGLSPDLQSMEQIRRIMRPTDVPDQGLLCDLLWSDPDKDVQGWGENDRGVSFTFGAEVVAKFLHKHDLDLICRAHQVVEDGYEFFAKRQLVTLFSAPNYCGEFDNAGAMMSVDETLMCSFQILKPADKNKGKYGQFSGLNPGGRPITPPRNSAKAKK
UBC13 polyUb – human UBC13 polyubiquitination inhibition | P61088 | UBC13 polyubiquitin chain formation, TR-FRET | inhibition, % at 20 µM | actives 0.47% (n = 330,000); in the data active = inhibition above about 45%, passing the limit was not always enough; inconclusive = no clear call, values can overlap the other calls
AI-2 QS mod – modulates the Vibrio harveyi AI-2 quorum sensing system | Vibrio harveyi JMH597 AI-2 luminescence/OD600 ratio, 9 h; stronger effect = lower value; strain lacks LuxN and CqsS sensors; 0 = neutral-control median | activity change, % at 7.5 µM | actives 0.4% (n = 300,000); in the data active = activity change below about -75%, passing the limit was not always enough; inconclusive = no clear call, values can overlap the other calls;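 also: luminescence divided by OD600 gain over 9 h not by final OD600 alone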
Casp3 UBC13 ctr – inhibits human caspase-3 in UBC13 counter-screen; shares compounds with UBC13 polyUb; Recombinant caspase-3, Caspase-Glo 3/7 luminescence, 60 min; inhibition, % at 20 µM; actives 4% (n = 1,400); AID 488856;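 active = mean inhibition across replicates above about 26%, limit read from the data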
Target sequence (P42574 whole entry, looked up): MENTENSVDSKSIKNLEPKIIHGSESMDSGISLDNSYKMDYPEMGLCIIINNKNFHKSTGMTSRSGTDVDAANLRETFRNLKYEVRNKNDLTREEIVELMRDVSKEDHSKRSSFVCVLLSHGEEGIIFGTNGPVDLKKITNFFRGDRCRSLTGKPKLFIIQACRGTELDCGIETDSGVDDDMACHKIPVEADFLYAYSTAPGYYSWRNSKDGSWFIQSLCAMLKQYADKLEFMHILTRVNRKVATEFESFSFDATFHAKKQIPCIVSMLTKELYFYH
UBC13 conf – confirmation of human UBC13 polyubiquitin inhibitors | shares compounds with UBC13 polyUb | UBC13 polyubiquitination, TR-FRET, biochemical | inhibition, % at 10 µM | actives 68% (n = 1,400) | AID 488859; in the data active = inhibition above about 45%; inconclusive = no clear call, values can overlap the other calls
Large screens that a line does not name were inactive (follow-up assays come after a bar, where shown). Most compounds without a hit are left out; they make up all but 2.8% or so of the library.

C#CCOCCOCCOCCNc1nc(N2CCN(C(=O)[C@H](CO)n3cc([C@@H](N)C(C)C)nn3)CC2)nc(N2CCN(C(=O)[C@H](CCCCN)n3cc([C@@H](N)[C@H](C)CC)nn3)CC2)n1	UBC13 polyUb 84 (no result: p-CIP stab down, T cruzi repl, PP1 counter, AI-2 QS mod) | Casp3 UBC13 ctr inactive | UBC13 conf 59
CC[C@H]1CN2CCc3cc(OC)c(OC)cc3C2C[C@@H]1C[C@H]1NCCc2cc(OC)c(OC)cc21 (stereo partly specified)	UBC13 polyUb 53 (no result: p-CIP stab down, T cruzi repl, AI-2 QS mod) | Casp3 UBC13 ctr inactive | UBC13 conf inactive
CC(=O)Nc1ccc(NC(=O)CNC(=O)c2sc3ccccc3c2Cl)cc1	none (no result: p-CIP stab down)
COc1ccc2c(c1)c(CC(=O)Nc1ccccc1OC)c(C)n2C(=O)c1ccc(Cl)cc1	none
O=C(NC1CCN(C(=S)Nc2ccc(F)cc2)CC1)C1CCCCC1	none
Cc1ccc(S(=O)(=O)CC(CN2CCCCC2)N2CCCCC2)cc1 (stereo unspecified)	none (no result: PP1 counter, UBC13 polyUb)
CNC(=O)c1ccsc1NC(=O)C1CCCN1S(=O)(=O)c1cccs1 (stereo unspecified)	UBC13 polyUb 46 (no result: p-CIP stab down) | Casp3 UBC13 ctr inactive | UBC13 conf 79
CC(=O)NCCC1CCN(C(=O)c2cc(COc3ccc(C)nc3)on2)CC1	none
N#Cc1ccc(Cl)cc1NC(=O)COC(=O)c1cccc(S(=O)(=O)N2CCOCC2)c1	none (no result: p-CIP stab down, T cruzi repl, AI-2 QS mod)
COC(=O)c1cccc(NC(=O)Cc2coc3cc(OC)ccc23)c1	UBC13 polyUb 48 | Casp3 UBC13 ctr inactive | UBC13 conf 53
Cn1c(CC(=O)Nc2ccc(Cl)cc2)nnc1SCC(=O)N1CCOCC1	none
CCN(CC)c1ccc(/C=C2\CCC(/C=N/NC(=O)c3ccc(=O)n(C)c3)=C2N2CCOCC2)cc1	UBC13 polyUb 53 | Casp3 UBC13 ctr inactive | UBC13 conf inactive
Cc1cccc(N(C(=O)c2snc(C(N)=O)c2N)C(C(=O)NCC2CCCO2)c2cccs2)c1 (stereo unspecified)	UBC13 polyUb 62 | Casp3 UBC13 ctr inactive | UBC13 conf 71
C=CCn1c(NC(=O)c2ccc(C)cc2)nc2ccccc21	T cruzi repl 61, UBC13 polyUb 46 | Casp3 UBC13 ctr inactive | UBC13 conf inconclusive
CCc1ccc(-c2cc(C(=O)N/N=C/c3ccccn3)[nH]n2)cc1	UBC13 polyUb 50 | Casp3 UBC13 ctr inactive | UBC13 conf 54
CCN(CC)Cc1c(C(=O)N/N=C/c2cccnc2)nnn1-c1nonc1N	none
Nc1c(N(CCC2=CCCCC2)C(=O)C2CC2)c(=O)[nH]c(=O)n1Cc1ccccc1	none
Cc1cccc(N(C(=O)c2snc(C(N)=O)c2N)C(C(=O)NC2CCCC2)c2ccco2)c1 (stereo unspecified)	UBC13 polyUb 79 (no result: PP1 counter) | Casp3 UBC13 ctr inactive | UBC13 conf 76
COc1ccc(C2c3ccc4ccccc4c3Oc3ncn(CCCN(C)C)c(=N)c32)cc1 (stereo unspecified)	UBC13 polyUb 61 | Casp3 UBC13 ctr inactive | UBC13 conf 48
Nc1ccc(OCCCc2c(N)nc(N)nc2N)cc1	UBC13 polyUb 47 | Casp3 UBC13 ctr inactive | UBC13 conf 64
O=C(N/N=C/c1ccc(Br)s1)c1ccccc1[N+](=O)[O-]	none
N#Cc1ccc(Nc2nc(-c3ccc(O)cc3O)cs2)cc1C(F)(F)F	UBC13 polyUb 68 (no result: p-CIP stab down, T cruzi repl, AI-2 QS mod) | Casp3 UBC13 ctr inactive | UBC13 conf 55
C#CCOCCOCCOCCNc1nc(N2CCN(C(=O)[C@H](CCCCN)n3cc(CN)nn3)CC2)nc(N2CCN(C(=O)[C@H](CCCCN)n3cc(CN)nn3)CC2)n1	UBC13 polyUb 103 (no result: p-CIP stab down, T cruzi repl, PP1 counter, AI-2 QS mod) | Casp3 UBC13 ctr inactive | UBC13 conf 112
Cc1ccc(C(=O)NCC(=O)OCC(=O)N2CC(C)OC(C)C2)cc1 (stereo unspecified)	none (no result: p-CIP stab down)
CC1(OC(=O)c2cccs2)C(=O)C=C2C=C(c3ccsc3)OC=C2C1=O (stereo unspecified)	none (no result: p-CIP stab down)
CCOC(=O)c1c(CN2CCN(c3ccccc3)CC2)oc2ccc(O)cc12	UBC13 polyUb 91 | Casp3 UBC13 ctr inactive | UBC13 conf 83
COC(=O)C1=C(C)N(Cc2ccccc2)C(=NCc2cccc(Cl)c2)N[C@H]1c1ccccc1	UBC13 polyUb 70 (no result: p-CIP stab down, T cruzi repl, PP1 counter, AI-2 QS mod) | Casp3 UBC13 ctr inactive | UBC13 conf 67
COc1cc(-c2cc(=O)c3c(O)c(OC)c(OC)cc3o2)cc(OC)c1O	UBC13 polyUb 49 | Casp3 UBC13 ctr inactive | UBC13 conf inactive
CCOC(=O)CSc1nc2ccccc2c(=O)n1CCCCCC(=O)NCc1ccco1	UBC13 polyUb 47 | Casp3 UBC13 ctr inactive | UBC13 conf 47
C#CCOCCOCCOCCNc1nc(N2CCN(C(=O)[C@H](CCCCN)n3cc(CN)nn3)CC2)nc(N2CCN(C(=O)[C@H](CCC(=O)O)n3cc([C@@H](N)CCCCN)nn3)CC2)n1	UBC13 polyUb 105 (no result: p-CIP stab down, T cruzi repl, PP1 counter, AI-2 QS mod) | Casp3 UBC13 ctr inactive | UBC13 conf 114
CCOC(=O)N/N=C\c1ccc([N+](=O)[O-])s1	none
COc1ccc(C[C@H]2c3cc(O)c(OC)cc3CC[N+]2(C)[O-])cc1O (stereo partly specified)	none
O=C(O)c1ccc(N/N=C/c2ccc3nccnc3c2)cc1	none
COC(=O)C1=C(C)N(Cc2ccccc2)C(=NCc2ccccc2)N[C@H]1c1cccc(F)c1	UBC13 polyUb 67 | Casp3 UBC13 ctr inactive | UBC13 conf inactive
CCSc1nnc(NC(=O)[C@@H](NC(=O)c2ccccc2F)C(C)C)s1	none
COc1ccc(OCCCC(=O)Nc2ccc(S(=O)(=O)N3CCOCC3)cc2)cc1	UBC13 polyUb 58 (no result: p-CIP stab down, T cruzi repl, AI-2 QS mod) | Casp3 UBC13 ctr inactive | UBC13 conf 55
Cc1ccc(NC(=O)CSc2nc3ccccc3c(=O)n2CCCC(=O)NCCCN2CCOCC2)cc1C	UBC13 polyUb 48 | Casp3 UBC13 ctr inactive | UBC13 conf 55
O=C(COC(=O)C1CCN(S(=O)(=O)c2c(Cl)cccc2Cl)CC1)NCc1ccco1	none (no result: p-CIP stab down, AI-2 QS mod)
CC(=O)Nc1cc(-c2ccc(F)cc2)[nH]n1	none
O=C(CSc1nc2ccsc2c(=O)n1Cc1ccccc1)NCc1ccco1	UBC13 polyUb 50 | Casp3 UBC13 ctr inactive | UBC13 conf 68
CC(C)c1ccc(C2c3[nH]c4ccccc4c3C[C@H]3C(=O)N(c4ccccc4C(=O)N4CCC[C@H]4C(=O)O)C(=O)N23)cc1 (stereo partly specified)	none
O=C(N/N=C/c1cccc(C(F)(F)F)c1)c1ccccc1O	none
NC(=O)c1nsc(C(=O)N(c2ccc(Cl)cc2)C(C(=O)NCC2CCCO2)c2cccs2)c1N (stereo unspecified)	UBC13 polyUb 46 | Casp3 UBC13 ctr inactive | UBC13 conf 50
CCOC(=O)CCCNC(=O)COC(=O)[C@@H]1CCCN1S(=O)(=O)c1ccc(Cl)cc1	none
Cc1cc(C)cc(OCC(=O)NNC(=S)NC(=O)C2CC2)c1	UBC13 polyUb 83 | Casp3 UBC13 ctr inactive | UBC13 conf 104
Cc1ccc(NC(=O)/C=N/OCC(=O)NCc2ccccc2Cl)cc1	none
CCOC(=O)c1c(-c2ccccc2)csc1NC(=S)N(CC)CC	none (no result: PP1 counter, UBC13 polyUb)
